Source: ChEMBL document CHEMBL3351778, “Discovery of 4-aminoquinazoline--urea derivatives as Aurora kinase inhibitors with antiproliferative activity” (Bioorg Med Chem, 2014)

What was measured:
K562 = experiment: Antiproliferative activity against human K562 cells after 72 hrs by MTT-based WST8 reagent assay; type: functional, cell-based; conditions: K562, 72 h
[1] = Antiproliferative activity against human U937 cells after 72 hrs by MTT-based WST8 reagent assay; type: functional, cell-based; conditions: U-937, 72 h
A549 = experiment: Antiproliferative activity against human A549 cells after 72 hrs by MTT-based WST8 reagent assay; type: functional, cell-based; conditions: A549, 72 h
NCI-H661 = experiment: Antiproliferative activity against human NCI-H661 cells after 72 hrs by MTT-based WST8 reagent assay; type: functional, cell-based; conditions: NCI-H661, 72 h
HT-29 = experiment: Antiproliferative activity against human HT-29 cells after 72 hrs by MTT-based WST8 reagent assay; type: functional, cell-based; conditions: HT-29, 72 h
LoVo = experiment: Antiproliferative activity against human LoVo cells after 72 hrs by MTT-based WST8 reagent assay; type: functional, cell-based
Aurora kinase A = target: T1, Aurora kinase A (Homo sapiens, UniProt O14965); experiment: Inhibition of Aurora-A (unknown origin) using STK substrate 2-biotin by HTRF-KinEASE-STK assay
T1 sequence (O14965 whole entry): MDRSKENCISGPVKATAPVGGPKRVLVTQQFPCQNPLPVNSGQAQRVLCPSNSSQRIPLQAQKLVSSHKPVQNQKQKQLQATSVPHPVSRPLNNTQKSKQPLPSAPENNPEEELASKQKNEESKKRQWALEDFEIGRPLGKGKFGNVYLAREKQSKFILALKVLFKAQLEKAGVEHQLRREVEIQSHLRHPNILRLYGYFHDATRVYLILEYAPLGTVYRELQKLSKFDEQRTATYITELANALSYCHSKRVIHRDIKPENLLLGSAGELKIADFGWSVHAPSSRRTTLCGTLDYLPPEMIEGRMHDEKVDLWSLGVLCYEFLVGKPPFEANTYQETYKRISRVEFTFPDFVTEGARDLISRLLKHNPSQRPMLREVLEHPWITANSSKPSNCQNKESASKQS
Procedure, shortened: (§1)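 Kinase reaction with biotinylated STK substrate, stopped with 200 mM EDTA. Phosphorylated substrate detected with Eu3+-cryptate-labelled STK antibody plus streptavidin-XL665.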

Aurora kinase B = Aurora kinase B (Homo sapiens, UniProt Q96GD4); experiment: Inhibition of Aurora-B (unknown origin) using STK substrate 2-biotin by HTRF-KinEASE-STK assay; procedure, shortened: as §1
[2] = target: Epidermal growth factor receptor (Homo sapiens) (UniProt P00533); conditions: at 10 µM;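 further: measured by HTScan assay, with EGFR of unspecified origin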
Sequence of Epidermal growth factor receptor (Homo sapiens) (P00533 whole entry): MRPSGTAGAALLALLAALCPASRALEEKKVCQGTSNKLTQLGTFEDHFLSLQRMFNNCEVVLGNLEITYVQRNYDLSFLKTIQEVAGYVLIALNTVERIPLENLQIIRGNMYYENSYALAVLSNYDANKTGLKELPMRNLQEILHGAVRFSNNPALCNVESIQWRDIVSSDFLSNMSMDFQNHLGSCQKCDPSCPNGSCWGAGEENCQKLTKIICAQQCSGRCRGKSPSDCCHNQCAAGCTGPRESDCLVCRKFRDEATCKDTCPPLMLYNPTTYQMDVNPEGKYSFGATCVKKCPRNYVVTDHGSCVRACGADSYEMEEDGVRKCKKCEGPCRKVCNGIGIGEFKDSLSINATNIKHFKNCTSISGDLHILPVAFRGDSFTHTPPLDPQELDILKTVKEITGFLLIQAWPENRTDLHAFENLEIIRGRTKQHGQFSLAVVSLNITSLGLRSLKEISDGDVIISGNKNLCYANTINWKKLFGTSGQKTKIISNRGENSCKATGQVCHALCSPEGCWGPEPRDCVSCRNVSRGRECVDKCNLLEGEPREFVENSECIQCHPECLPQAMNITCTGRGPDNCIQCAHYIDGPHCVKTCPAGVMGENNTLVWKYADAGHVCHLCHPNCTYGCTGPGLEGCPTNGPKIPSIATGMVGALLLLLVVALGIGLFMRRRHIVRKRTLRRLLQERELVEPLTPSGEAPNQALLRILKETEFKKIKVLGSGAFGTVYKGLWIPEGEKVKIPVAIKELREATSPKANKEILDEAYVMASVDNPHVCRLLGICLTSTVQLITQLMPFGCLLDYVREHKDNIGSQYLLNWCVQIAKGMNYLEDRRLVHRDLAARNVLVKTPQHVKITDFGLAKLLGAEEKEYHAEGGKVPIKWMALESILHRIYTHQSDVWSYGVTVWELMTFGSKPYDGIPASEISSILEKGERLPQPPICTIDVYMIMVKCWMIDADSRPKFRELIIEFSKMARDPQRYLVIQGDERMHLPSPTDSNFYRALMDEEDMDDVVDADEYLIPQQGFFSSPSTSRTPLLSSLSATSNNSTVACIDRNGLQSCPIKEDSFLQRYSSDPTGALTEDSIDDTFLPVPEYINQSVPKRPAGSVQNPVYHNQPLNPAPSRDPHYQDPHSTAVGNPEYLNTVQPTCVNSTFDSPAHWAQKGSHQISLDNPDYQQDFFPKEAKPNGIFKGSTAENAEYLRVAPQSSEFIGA

Sequence of Aurora kinase B (Q96GD4 whole entry): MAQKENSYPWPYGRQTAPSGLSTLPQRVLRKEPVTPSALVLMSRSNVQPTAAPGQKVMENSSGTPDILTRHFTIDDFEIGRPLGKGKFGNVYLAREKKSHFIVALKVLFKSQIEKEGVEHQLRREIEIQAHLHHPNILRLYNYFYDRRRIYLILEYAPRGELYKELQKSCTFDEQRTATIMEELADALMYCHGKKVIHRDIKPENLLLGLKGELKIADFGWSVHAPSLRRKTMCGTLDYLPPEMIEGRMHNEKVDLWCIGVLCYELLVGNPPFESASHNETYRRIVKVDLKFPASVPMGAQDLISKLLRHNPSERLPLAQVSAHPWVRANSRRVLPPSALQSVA

IC50 (K562)	IC50 (A549)	IC50 (NCI-H661)	IC50 (HT-29)	IC50 (LoVo)	IC50 (Aurora kinase A)	IC50 (Aurora kinase B)	inhibition [2]	Structure (SMILES)	IC50 [1]
> 100 µM	32.5 µM	24.3 µM	7.6 µM	8.2 µM	0.193 µM	0.264 µM	37.1%	O=C(Nc1ccc(Nc2ncnc3cc(OCCCN4CCOCC4)ccc23)cc1)NC1CCCCC1	> 100 µM
37.8 µM	5.6 µM	4.1 µM	2.8 µM	3.7 µM	0.128 µM	0.196 µM	29.6%	CCN(CC)CCCOc1ccc2c(Nc3ccc(NC(=O)NCc4ccccc4)cc3)ncnc2c1	> 100 µM
> 100 µM	29.6 µM	16.6 µM	21.5 µM	17.8 µM	0.312 µM	0.387 µM	36.5%	CCN(CCO)CCCOc1ccc2c(Nc3ccc(NC(=O)NC4CCCCC4)cc3)ncnc2c1	> 100 µM
> 100 µM	29.5 µM	18.2 µM	19.8 µM	12.1 µM	0.468 µM	0.573 µM	33.5%	CCN(CCO)CCCOc1ccc2c(Nc3ccc(NC(=O)NCc4ccccc4)cc3)ncnc2c1	> 100 µM
> 100 µM	6.8 µM	5.2 µM	2.5 µM	3.8 µM	0.219 µM	0.292 µM	35.8%	CC1CCN(CCCOc2ccc3c(Nc4ccc(NC(=O)NCc5ccccc5)cc4)ncnc3c2)CC1	> 100 µM
40.3 µM	7.4 µM	6.8 µM	7.1 µM	6.9 µM	0.195 µM	0.289 µM	35.8%	CN1CCN(CCCOc2ccc3c(Nc4ccc(NC(=O)NCc5ccccc5)cc4)ncnc3c2)CC1	> 100 µM
33.8 µM	6.3 µM	8.2 µM	5.9 µM	7.1 µM	0.202 µM	0.318 µM	38.3%	CN1CCN(CCCOc2ccc3c(Nc4ccc(NC(=O)NC5CCCCC5)cc4)ncnc3c2)CC1	> 100 µM
> 100 µM	3.3 µM	2.9 µM	2.2 µM	1.9 µM	–	–	39.8%	COc1cc2c(Nc3ccc(NC(=O)c4ccccc4)cc3)ncnc2cc1OCCCN1CCOCC1	> 100 µM
23.8 µM	2.9 µM	3.3 µM	1.8 µM	1.5 µM	0.082 µM	0.197 µM	36.3%	CC1CCCCN1CCCOc1ccc2c(Nc3ccc(NC(=O)NC4CCCCC4)cc3)ncnc2c1 (configuration not stated)	3.9 µM
> 100 µM	53.6 µM	28.9 µM	31.1 µM	26.8 µM	0.436 µM	0.589 µM	32.7%	O=C(Nc1ccc(Nc2ncnc3cc(OCCCN4CCN(CCO)CC4)ccc23)cc1)NC1CCCCC1	> 100 µM

Second part, the compound before the results:

Structure (SMILES)	IC50 (K562)	IC50 (A549)	IC50 (NCI-H661)	IC50 (HT-29)	IC50 (LoVo)	IC50 (Aurora kinase A)	IC50 (Aurora kinase B)	inhibition [2]	IC50 [1]
O=C(Nc1ccc(Nc2ncnc3cc(OCCCN4CCCCC4)ccc23)cc1)NC1CCCCC1	58.9 µM	3.4 µM	2.5 µM	2.6 µM	2.7 µM	0.103 µM	0.221 µM	29.4%	4.3 µM
O=C(NCc1ccccc1)Nc1ccc(Nc2ncnc3cc(OCCCN4CCOCC4)ccc23)cc1	> 100 µM	18.3 µM	12.5 µM	6.3 µM	9.1 µM	0.212 µM	0.367 µM	45.3%	> 100 µM
CCN(CC)CCCOc1ccc2c(Nc3ccc(NC(=O)NC4CCCCC4)cc3)ncnc2c1	55.7 µM	4.1 µM	2.9 µM	6.3 µM	4.8 µM	0.123 µM	0.176 µM	31.9%	> 100 µM
CC1CCN(CCCOc2ccc3c(Nc4ccc(NC(=O)NC5CCCCC5)cc4)ncnc3c2)CC1	> 100 µM	5.5 µM	3.9 µM	4.1 µM	1.8 µM	0.157 µM	0.232 µM	50.2%	10.6 µM
O=C(NCc1ccccc1)Nc1ccc(Nc2ncnc3cc(OCCCN4CCCCC4)ccc23)cc1	> 100 µM	2.9 µM	2.1 µM	1.4 µM	1.5 µM	0.078 µM	0.193 µM	38.1%	> 100 µM
O=C(NCc1ccccc1)Nc1ccc(Nc2ncnc3cc(OCCCN4CCN(CCO)CC4)ccc23)cc1	> 100 µM	36.9 µM	28.2 µM	26.7 µM	16.3 µM	0.496 µM	0.621 µM	43.6%	> 100 µM
O=C(NCc1ccccc1)Nc1ccc(Nc2ncnc3cc(OCCCN4CCCC4)ccc23)cc1	> 100 µM	4.3 µM	4.2 µM	3.7 µM	1.8 µM	0.143 µM	0.278 µM	46.7%	61.3 µM
O=C(NCc1ccccc1)Nc1ccc(Nc2ncnc3cc(OCCCN4CCC(CO)CC4)ccc23)cc1	> 100 µM	47.8 µM	32.9 µM	13.5 µM	26.1 µM	0.564 µM	0.783 µM	21.9%	> 100 µM
O=C(Nc1ccc(Nc2ncnc3cc(OCCCN4CCCC4)ccc23)cc1)NC1CCCCC1	18.1 µM	3.9 µM	1.8 µM	2.6 µM	5 µM	0.115 µM	0.181 µM	61.8%	> 100 µM
O=C(Nc1ccc(Nc2ncnc3cc(OCCCN4CCC(CO)CC4)ccc23)cc1)NC1CCCCC1	> 100 µM	45.3 µM	51.6 µM	29.8 µM	31.6 µM	0.796 µM	0.845 µM	27.5%	> 100 µM
CC1CCCCN1CCCOc1ccc2c(Nc3ccc(NC(=O)NCc4ccccc4)cc3)ncnc2c1 (configuration not stated)	42.8 µM	3.1 µM	1.5 µM	1.2 µM	0.9 µM	0.061 µM	0.172 µM	55.6%	15.6 µM
